Assays:
Kallikrein-1 [1] = target: T1, Kallikrein-1 (Homo sapiens, UniProt P06870); test: Inhibition of human recombinant N-terminal His-tagged and enterokinase cleavage site-fused KLK1 (19 to 262 residues) expressed in baculovirus infected Sf9 insect cells using R110 labelled GSK3162232A as substrate measured at 30 secs interval for 5 mins by FLINT assay
Homo sapiens [2] = species: Homo sapiens; test: Selectivity ratio of IC50 for human recombinant N-terminal His-tagged and enterokinase cleavage site-fused KLK1 (19 to 262 residues) expressed in baculovirus infected Sf9 insect cells to IC50 for human recombinant 6His-Q-FLAG-tagged KLK5 expressed in baculovirus infected Sf9 insect cells
Kallikrein-5 [3] = target: T2, Kallikrein-5 (Homo sapiens, UniProt Q9Y337); test: Inhibition of human recombinant 6His-Q-FLAG-tagged KLK5 expressed in baculovirus infected Sf9 insect cells using (Tos-Gly-Pro-Arg)2[R110].2TFA as substrate measured at 30 secs interval for 5 mins by FLINT assay
T2 sequence (Q9Y337 whole entry): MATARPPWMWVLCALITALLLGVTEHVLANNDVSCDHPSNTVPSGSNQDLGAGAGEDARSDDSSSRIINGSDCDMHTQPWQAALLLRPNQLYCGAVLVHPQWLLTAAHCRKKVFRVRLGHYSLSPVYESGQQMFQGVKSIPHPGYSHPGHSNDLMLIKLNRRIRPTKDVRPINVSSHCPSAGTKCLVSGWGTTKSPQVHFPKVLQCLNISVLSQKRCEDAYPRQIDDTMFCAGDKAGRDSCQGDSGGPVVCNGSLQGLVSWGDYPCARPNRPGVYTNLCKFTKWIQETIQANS
In short: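 Standard KLK5 assay format. Its theoretical tight-binding limit corresponds to pIC50 8.4.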

Kallikrein-1 [4] = target: T1, Kallikrein-1; test: Inhibition of human recombinant N-terminal His-tagged and enterokinase cleavage site-fused KLK1 (19 to 262 residues) expressed in baculovirus infected Sf9 insect cells at 10 uM using R110 labelled GSK3162232A as substrate measured at 30 secs interval for 5 mins by FLINT assay relative to control
[5] = target: T3, Suppressor of tumorigenicity 14 protein (Homo sapiens, UniProt Q9Y5Y6); test: Inhibition of recombinant human N-terminal Met and 6-His-tagged matriptase (G596 to V855 residues) expressed in Escherichia coli using Boc-QAR-AMC as substrate incubated for 40 mins by FLINT assay
T3 sequence (Q9Y5Y6 whole entry): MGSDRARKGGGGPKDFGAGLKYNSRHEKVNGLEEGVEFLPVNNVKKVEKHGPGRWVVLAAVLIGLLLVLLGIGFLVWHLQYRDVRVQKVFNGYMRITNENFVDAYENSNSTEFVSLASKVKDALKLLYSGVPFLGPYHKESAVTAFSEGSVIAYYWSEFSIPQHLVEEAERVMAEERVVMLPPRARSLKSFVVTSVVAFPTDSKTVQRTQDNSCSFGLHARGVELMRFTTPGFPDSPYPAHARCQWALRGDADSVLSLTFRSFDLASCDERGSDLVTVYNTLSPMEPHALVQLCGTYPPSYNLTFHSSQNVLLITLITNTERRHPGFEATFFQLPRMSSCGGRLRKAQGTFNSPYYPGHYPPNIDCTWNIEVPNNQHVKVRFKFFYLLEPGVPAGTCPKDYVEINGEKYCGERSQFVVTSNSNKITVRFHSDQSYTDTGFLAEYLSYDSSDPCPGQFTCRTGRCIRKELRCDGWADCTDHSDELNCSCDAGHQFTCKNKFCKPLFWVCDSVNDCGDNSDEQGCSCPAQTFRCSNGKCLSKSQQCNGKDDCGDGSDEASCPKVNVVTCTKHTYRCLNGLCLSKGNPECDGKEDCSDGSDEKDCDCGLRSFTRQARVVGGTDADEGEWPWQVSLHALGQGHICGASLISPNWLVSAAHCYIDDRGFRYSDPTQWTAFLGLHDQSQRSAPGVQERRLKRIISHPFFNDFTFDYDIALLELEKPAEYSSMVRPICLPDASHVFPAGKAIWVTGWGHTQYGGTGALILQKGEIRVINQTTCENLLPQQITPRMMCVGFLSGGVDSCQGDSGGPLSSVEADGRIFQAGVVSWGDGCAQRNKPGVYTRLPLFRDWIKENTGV

Kallikrein-8 = target: T4, Kallikrein-8 (Homo sapiens, UniProt O60259); test: Inhibition of recombinant human C-terminal 10-His-tagged KLK8 (Gln29 to Gly260 residues) expressed in mouse NS0 cells using BOC-VPR-AMC as substrate incubated for 40 mins by FLINT assay
T4 sequence (O60259 whole entry): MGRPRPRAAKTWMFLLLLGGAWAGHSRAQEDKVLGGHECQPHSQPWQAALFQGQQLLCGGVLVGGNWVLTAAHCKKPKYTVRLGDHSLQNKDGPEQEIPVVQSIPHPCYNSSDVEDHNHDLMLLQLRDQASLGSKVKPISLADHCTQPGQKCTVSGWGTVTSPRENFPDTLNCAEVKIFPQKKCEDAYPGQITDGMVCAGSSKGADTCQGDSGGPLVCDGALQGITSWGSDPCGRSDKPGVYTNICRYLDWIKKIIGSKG

Kallikrein-14 = target: T5, Kallikrein-14 (Homo sapiens, UniProt Q9P0G3); test: Inhibition of recombinant human C-terminal 10-His-tagged KLK14 (Q19 to M248 residues) expressed in mouse NS0 cells using BOC-VPR-AMC as substrate incubated for 40 mins by FLINT assay
T5 sequence (Q9P0G3 whole entry): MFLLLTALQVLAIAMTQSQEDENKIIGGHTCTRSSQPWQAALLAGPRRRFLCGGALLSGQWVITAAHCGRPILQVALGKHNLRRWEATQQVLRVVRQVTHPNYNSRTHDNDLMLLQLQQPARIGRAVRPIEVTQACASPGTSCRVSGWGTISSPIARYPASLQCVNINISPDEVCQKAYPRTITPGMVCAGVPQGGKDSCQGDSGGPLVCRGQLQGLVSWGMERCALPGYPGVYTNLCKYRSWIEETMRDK

[6] = Dissociation constant, borocycle pKa of the compound; format: physicochemical
Kallikrein-7 = Kallikrein-7 (Homo sapiens, UniProt P49862); test: Inhibition of recombinant human C-terminal 10-His-tagged KLK7 (Glu23 to His252 residues) expressed in mouse NS0 cells using 5-FAM-E-A-L-Y-L-V-S-G-C(5-TAMRA) as substrate incubated for 40 mins by FLINT assay
[7] = target: Urokinase-type plasminogen activator (Homo sapiens, UniProt P00749); test: Inhibition of recombinant human C-terminal 10-His-tagged urokinase (M1 to L431 residues) expressed in mouse NS0 cells using Z-GGR-AMC as substrate incubated for 40 mins by FLINT assay
Prothrombin = Prothrombin (Homo sapiens, UniProt P00734); test: Inhibition of human recombinant C-terminal 10-His-tagged thrombin (M1 to E622 residues) expressed in mouse NS0 cells using BOC-VPR-AMC as substrate incubated for 40 mins by FLINT assay
Coagulation factor X = Coagulation factor X (Homo sapiens, UniProt P00742); test: Inhibition of recombinant human C-terminal 10-His-tagged factor Xa (L24 to K488 residues) expressed in baculovirus infected Sf21 insect cells using Mca-RPKPVE-Nval-WRK(Dnp)-NH2 as substrate incubated for 40 mins by FLINT assay
Plasma kallikrein = Plasma kallikrein (Homo sapiens, UniProt P03952); test: Inhibition of human C-terminal 6-His-tagged KLKB1 (G20-A638 residues) expressed in mouse NS0 cells using PFR-AMC as substrate incubated for 40 mins by FLINT assay
Homo sapiens [8] = species: Homo sapiens; test: Selectivity ratio of IC50 for human C-terminal 6-His-tagged KLKB1 (G20 to A638 residues) expressed in mouse NS0 cells to IC50 for human recombinant 6His-Q-FLAG-tagged KLK5 expressed in baculovirus infected Sf9 insect cells
Neutrophil elastase = target: T6, Neutrophil elastase (Homo sapiens, UniProt P08246); test: Inhibition of human neutrophil elastase using MeOSuc-AAPV-AMC as substrate incubated for 40 mins by FLINT assay
T6 sequence (P08246 whole entry): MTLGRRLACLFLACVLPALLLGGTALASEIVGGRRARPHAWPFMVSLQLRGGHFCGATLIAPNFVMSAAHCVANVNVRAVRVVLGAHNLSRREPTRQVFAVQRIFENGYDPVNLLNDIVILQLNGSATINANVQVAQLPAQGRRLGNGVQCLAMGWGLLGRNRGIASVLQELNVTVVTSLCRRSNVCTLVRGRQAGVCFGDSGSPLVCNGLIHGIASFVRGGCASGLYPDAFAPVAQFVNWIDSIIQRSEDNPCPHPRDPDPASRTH

Kallikrein-5 [9] = target: T2, Kallikrein-5; test: Inhibition of human recombinant 6His-Q-FLAG-tagged KLK5 expressed in baculovirus infected Sf9 insect cells using (Tos-Gly-Pro-Arg)2[R110].2TFA as substrate measured at 30 secs interval for 5 mins using 1 x 10'10M enzyme by FLINT assay

Structure (SMILES) | IC50 (Kallikrein-1 [1]) | IC50 (Kallikrein-5 [3]) | inhibition (Kallikrein-1 [4]) | IC50 [5] | IC50 (Kallikrein-8) | IC50 (Kallikrein-14) | pKa [6] | IC50 (Kallikrein-7) | IC50 [7] | IC50 (Prothrombin) | IC50 (Coagulation factor X) | IC50 (Plasma kallikrein) | IC50 (Neutrophil elastase) | IC50 (Kallikrein-5 [9]) | Ratio IC50 (Homo sapiens [2]) | Ratio IC50 (Homo sapiens [8])
N=C(N)c1ccc(CC2OB(O)c3ccccc32)cc1 (racemic) | 5.01 µM | 0.158 µM | – | – | – | – | – | – | – | – | – | – | – | – | 30 to 100 | –
N=C(N)c1ccc(NCC2Cc3ccccc3B(O)O2)cc1 (racemic) | > 10 µM | 1.58 µM | 35% | – | – | – | – | – | – | – | – | – | – | – | – | –
N=C(N)c1ccc(C2Cc3ccccc3B(O)O2)cc1OCc1cccnc1 (racemic) | 31.6 µM | – | – | 6.31 µM | 0.398 µM | 0.794 µM | 4.83 | > 100 µM | 50.1 µM | 2.51 µM | 7.94 µM | 0.1 µM | 5.01 µM | 0.00398 µM | > 100 | 10
N=C(N)c1ccc(CC2OB(O)c3cc(C(F)(F)F)ccc32)cc1OCc1cccnc1 (racemic) | > 10 µM | 0.0126 µM | 24% | 31.6 µM | 2 µM | 12.6 µM | 4.51 | > 100 µM | > 100 µM | 20 µM | 31.6 µM | 0.2 µM | > 100 µM | 0.00251 µM | – | 10
Cc1ccc2c(c1)C(Cc1ccc(C(=N)N)c(OCc3cccnc3)c1)OB2O (racemic) | > 10 µM | 0.02 µM | 10% | 25.1 µM | 10 µM | 25.1 µM | 4.73 | > 100 µM | > 100 µM | 6.31 µM | 31.6 µM | 0.794 µM | 25.1 µM | 0.00794 µM | – | 10
N=C(N)c1ccc(CC2OB(O)c3ccc(F)cc32)cc1OCc1cccnc1 (racemic) | > 10 µM | 0.0158 µM | 10% | 39.8 µM | 12.6 µM | 31.6 µM | 4.66 | > 100 µM | > 100 µM | 15.8 µM | 63.1 µM | 0.794 µM | 100 µM | 0.01 µM | – | 10

More lines, main results first:

IC50 (Kallikrein-1 [1]) | IC50 (Kallikrein-5 [3]) | inhibition (Kallikrein-1 [4]) | IC50 [5] | IC50 (Kallikrein-8) | IC50 (Kallikrein-14) | pKa [6] | IC50 (Kallikrein-7) | IC50 [7] | IC50 (Prothrombin) | IC50 (Coagulation factor X) | IC50 (Plasma kallikrein) | IC50 (Neutrophil elastase) | IC50 (Kallikrein-5 [9]) | Structure (SMILES) | Ratio IC50 (Homo sapiens [2]) | Ratio IC50 (Homo sapiens [8])
> 10 µM | 0.0398 µM | 13% | 25.1 µM | 12.6 µM | 39.8 µM | 4.71 | > 100 µM | > 100 µM | 31.6 µM | 79.4 µM | 1.26 µM | > 100 µM | 0.0251 µM | COc1ccc2c(c1)C(Cc1ccc(C(=N)N)c(OCc3cccnc3)c1)OB2O (racemic) | – | 10
10 µM | 0.0794 µM | – | – | – | – | – | – | – | – | – | – | – | – | N=C(N)c1ccc(C2Cc3ccccc3B(O)O2)cc1 (racemic) | 30 to 100 | –
> 10 µM | 0.0251 µM | 27% | 1.26 µM | 1.58 µM | 0.398 µM | – | > 100 µM | 5.01 µM | 3.16 µM | 50.1 µM | 0.0794 µM | 0.794 µM | 0.0251 µM | Cc1cccc2c1B(O)OC(c1ccc(C(=N)N)c(OCc3cccnc3)c1)C2 (racemic) | – | 10
